Test results reported in ChEMBL document CHEMBL3046177, “Plant growth inhibitory activity of p-hydroxyacetophenones and tremetones from Chilean endemic Baccharis species and some analogous: a comparative study” (J Agric Food Chem, 2002).
Activity calls are given as the source filed them. The calls are words filed in the database; no cut-off is given here.

Tests used:
[1] = test system: Lactuca sativa; test: Phytotoxicity against Lactuca sativa (lettuce) assessed as inhibition of root development during seeding stage after 120 hr; format: functional, organism-based
Summary of the method: (§1)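 Petri-dish seedling assay on filter paper wetted with test solution (MeOH < 1%), 28 °C in the dark. Coleoptile/hypocotyl and root lengths of all germinated seeds measured after 120 h, then plants dried to constant weight at 40 °C. Three replicates; 50% inhibitory concentrations by Probit analysis of percent inhibition versus concentration.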

[2] = test system: Lolium multiflorum; test: Phytotoxicity against Lolium multiflorum (Italian ryegrass) assessed as inhibition of root development during seeding stage after 120 hr; format: functional, organism-based; summary of the method: as §1
[3] = test system: Physalis ixocarpa; test: Phytotoxicity against Physalis ixocarpa assessed as inhibition of seed respiration during germination after 24 hr; format: functional, organism-based
Summary of the method: (§2)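 Oxygen uptake of germinating seeds measured polarographically with a Clark-type electrode at 25 °C in a nonilluminated cell over 5 and 10 min, at several compound concentrations. Expressed as percent of control (100%). Three experiments; RI50 from Probit analysis.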

[4] = test system: Lolium multiflorum; test: Phytotoxicity against Lolium multiflorum (Italian ryegrass) assessed as inhibition of seed germination after 48 hr; format: functional
Summary of the method: (§3)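 Seeds of uniform size on Whatman No.1 filter paper in 85 mm Petri dishes, wetted with 8 or 10 mL deionized water or test solution (MeOH < 1%); controls got matching water/methanol. Sealed, incubated at 28 °C in the dark, scored at 48 h intervals; germination = 1 mm radicle extrusion. Three replicates.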

[5] = test system: Physalis ixocarpa; test: Phytotoxicity against Physalis ixocarpa assessed as inhibition of shoot development during seeding stage after 120 hr; format: functional, organism-based; summary of the method: as §1
[6] = test system: Lolium multiflorum; test: Phytotoxicity against Lolium multiflorum (Italian ryegrass) assessed as inhibition of seed respiration during germination after 24 hr; format: functional, organism-based; summary of the method: as §2
[7] = test system: Lolium multiflorum; test: Phytotoxicity against Lolium multiflorum (Italian ryegrass) assessed as inhibition of seed germination at 500 uM after 48 hr; format: functional; summary of the method: as §3
[8] = test system: Lolium multiflorum; test: Phytotoxicity against Lolium multiflorum (Italian ryegrass) assessed as inhibition of seed respiration during germination at 300 to 500 uM after 24 hr; format: functional, organism-based; summary of the method: as §2
[9] = test system: Trifolium pratense; test: Phytotoxicity against Trifolium pratense (red clover) assessed as inhibition of shoot development during seeding stage after 120 hr; format: functional, organism-based; summary of the method: as §1
[10] = test system: Lolium multiflorum; test: Increase of seed respiration during germination in Lolium multiflorum (Italian ryegrass)at 30 uM; format: functional, organism-based; summary of the method: as §2
[11] = test system: Trifolium pratense; test: Increase of shoot development during seeding stage in Trifolium pratense (red clover) at 200 uM after 120 hr; format: functional, organism-based; summary of the method: as §1
[12] = test system: Lactuca sativa; test: Phytotoxicity against Lactuca sativa (lettuce) assessed as inhibition of seed respiration during germination after 24 hr; format: functional, organism-based; summary of the method: as §2
[13] = test system: Lactuca sativa; test: Increase of root development during seeding stage in Lactuca sativa (lettuce) at 50 to 300 uM after 120 hr; format: functional, organism-based; summary of the method: as §1
[14] = test system: Physalis ixocarpa; test: Increase of shoot development during seeding stage in Physalis ixocarpa up to 50 uM after 120 hr; format: functional, organism-based; summary of the method: as §1
[15] = test system: Lolium multiflorum; test: Phytotoxicity against Lolium multiflorum (Italian ryegrass) assessed as inhibition of shoot development during seeding stage after 120 hr; format: functional, organism-based; summary of the method: as §1
[16] = test system: Trifolium pratense; test: Phytotoxicity against Trifolium pratense (red clover) assessed as inhibition of root development during seeding stage after 120 hr; format: functional, organism-based; summary of the method: as §1
[17] = test system: Lolium multiflorum (ryegrass); test: Phytotoxicity against Lolium multiflorum (ryegrass) assessed as inhibition of seed germination at 500 uM after 48 hr
[18] = test system: Lactuca sativa; test: Phytotoxicity against Lactuca sativa (lettuce) assessed as inhibition of shoot development during seeding stage after 120 hr; format: functional, organism-based; summary of the method: as §1
[19] = test system: Trifolium pratense; test: Phytotoxicity against Trifolium pratense (red clover) assessed as inhibition of seed respiration during germination after 24 hr; format: functional, organism-based; summary of the method: as §2
[20] = test system: Trifolium pratense; test: Phytotoxicity against Trifolium pratense (red clover) assessed as inhibition of seed germination after 48 hr; format: functional; summary of the method: as §3
[21] = test system: Trifolium pratense; test: Increase of root development during seeding stage in Trifolium pratense (red clover) at 50 to 300 uM after 120 hr; format: functional, organism-based; summary of the method: as §1
[22] = test system: Lactuca sativa; test: Phytotoxicity against Lactuca sativa (lettuce) assessed as inhibition of seed germination after 48 hr; format: functional; summary of the method: as §3
[23] = test system: Physalis ixocarpa; test: Phytotoxicity against Physalis ixocarpa assessed as inhibition of root development during seeding stage after 120 hr; format: functional, organism-based; summary of the method: as §1
[24] = test system: Physalis ixocarpa; test: Phytotoxicity against Physalis ixocarpa assessed as inhibition of seed germination after 48 hr; format: functional; summary of the method: as §3

CC(=O)c1ccc(O[C@@H]2O[C@H](CO)[C@@H](O)[C@H](O)[C@H]2O)cc1 [PICEIN]
I50 [1]: inactive | I50 [2]: inactive | I50 [3]: inactive | GI50 [4]: inactive | I50 [5]: inactive | I50 [6]: inactive | inhibition at 500 µM [7]: 30% | Activity [8]: Active | I50 [9]: inactive | Activity [10]: Active | Activity [11]: Active | I50 [12]: inactive | Activity [13]: Active | Activity [14]: Active | I50 [15]: inactive | I50 [16]: inactive | inhibition at 500 µM [17]: 30% | I50 [18]: inactive | I50 [19]: inactive | GI50 [20]: inactive | Activity [21]: Active | GI50 [22]: inactive | I50 [23]: inactive | GI50 [24]: inactive

C=C(C)[C@H]1Cc2c(ccc(C(C)=O)c2OC(C)=O)O1 [4-ACETYL TREMETONE]
IC50 ([1]; read-out: I50): 87.5 µM | IC50 ([2]; read-out: I50): 82.1 µM | I50 [3]: inactive | GI50 [4]: 79.9 µM | IC50 ([5]; read-out: I50): 65.5 µM | I50 [6]: inactive | inhibition at 500 µM [7]: 30% | Activity [8]: Active | IC50 ([9]; read-out: I50): 45 µM | Activity [10]: Active | Activity [11]: Active | I50 [12]: inactive | Activity [13]: Active | Activity [14]: Active | IC50 ([15]; read-out: I50): 87.5 µM | IC50 ([16]; read-out: I50): 45 µM | inhibition at 500 µM [17]: 30% | IC50 ([18]; read-out: I50): 89.5 µM | I50 [19]: inactive | GI50 [20]: 40 µM | Activity [21]: Active | GI50 [22]: 85.5 µM | IC50 ([23]; read-out: I50): 70.1 µM | GI50 [24]: 55.2 µM
